# Candida biofilm: kills Candida albicans biofilms; C. albicans biofilm + clotrimazole, Alamar Blue; hit rate 0.14% among 85,000; inhibition, % at 6 µM;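 active = inhibition above 20%; inactive = inhibition below 20%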;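 note: preformed 24 hr biofilms exposed to compound for 48 hr; 0% = biofilm without compound and 100% = blank killed by clotrimazole plus chlorhexidine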
# JNK3 inh: inhibitors of human JNK3 kinase; inhibition, % at 8 µM; hit rate 0.61% among 60,000; purified JNK3 kinase activity, HTS; P53779; AID 746; in the data active = inhibition above about 17%;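 note: 0% = DMSO and 100% = reference inhibitor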
# RORA act: activators of human nuclear receptor RORA. P35398. CHO-K1 Gal4-RORA LBD luciferase reporter, luminescence; percent increase over mock-subtracted basal signal. activation, % at 10 µM. hit rate 1.5% among 65,000. AID 560;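 active = activation above the mean of all tested compounds plus 3 SD, cut at about 49% in these data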;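 note: 0% = DMSO-treated RORA cells and 100% = added signal equal to DMSO minus mock-transfected cells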
# SF1 activator: activates the human nuclear receptor SF-1; Q13285; CHO-K1 Gal4-SF-1 LBD luciferase reporter; % increase over DMSO SF-1-specific signal; activation, % at 10 µM; hit rate 1.9% among 65,000;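 active = activation above the mean activation of all tested compounds plus 3 SD, cut at about 50% in these data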
# Target sequence (Q13285 whole entry, looked up, the tested form may be a part): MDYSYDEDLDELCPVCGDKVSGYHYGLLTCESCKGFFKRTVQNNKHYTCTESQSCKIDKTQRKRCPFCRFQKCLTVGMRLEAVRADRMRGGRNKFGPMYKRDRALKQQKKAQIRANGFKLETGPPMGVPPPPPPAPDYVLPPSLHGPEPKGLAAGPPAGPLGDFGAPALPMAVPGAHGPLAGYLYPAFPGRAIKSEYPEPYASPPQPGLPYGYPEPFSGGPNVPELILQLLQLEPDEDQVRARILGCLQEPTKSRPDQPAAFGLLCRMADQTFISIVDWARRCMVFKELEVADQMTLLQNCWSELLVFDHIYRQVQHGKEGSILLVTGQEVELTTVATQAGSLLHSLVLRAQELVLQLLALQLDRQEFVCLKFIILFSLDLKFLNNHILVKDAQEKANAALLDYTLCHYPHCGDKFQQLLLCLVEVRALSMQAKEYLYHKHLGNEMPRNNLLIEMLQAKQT
#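 Test system: transient Gal4-SF-1 LBD reporter, CHO-K1; Amount: 4,000 CHO-K1 cells per well; Doses: 10 µM only; Timing: compound exposure 20 h at 37 °C; Signal: luciferase light emission; Read-out basis: percent activation relative to DMSO median and mock-transfected background; Control set: DMSO negative control and −SF1 background wells; Replicates: one test per compound.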
# Numbers without * were called inactive; x = not tested or not shown. An excerpt weighted towards active compounds, which were near 2.3% of everything screened.
SMILES,Candida biofilm,JNK3 inh,RORA act,SF1 activator
Cc1ccc(-c2c(C(=O)N3CCOCC3)oc(=O)c3ccccc23)cc1,27.0*,0.0,23.1,-2.4
CCOc1ccc2nc(N3CCCCCC3)sc2c1,2.0,-7.2,36.3,58.4*
CC1(C)Cc2nc3sc4c(=O)[nH]cnc4c3cc2CS1,8.5,-0.4,12.4,62.9*
C=CCn1cnc2c(NCc3ccccc3)ncnc21,9.5,7.5,45.9,64.9*
CCC(C)NS(=O)(=O)c1ccc(S(=O)(=O)N(CC(=O)Nc2ccccc2)CC2CCCO2)cc1 (stereo not given),6.9,x,x,x
COc1ccccc1CN(Cc1cc2cc(C)cc(C)c2[nH]c1=O)Cc1nnnn1CC1CCCO1 (stereo not given),0.9,5.6,53.5*,49.3
Cc1nc(NC(=O)c2ccccc2)sc1-c1csc(N)n1,6.4,8.9,80.6*,32.3
OCCNc1ncnc2c1ncn2Cc1ccccc1,8.1,1.0,0.1,-5.5
CCn1c(C(C)NC(C)=O)nc2ccccc21 (stereo not given),-3.0,31.0*,-15.8,11.2
CCOc1ccc2nc(N3CCC(C(=O)N4CCN(C5CCCCC5)CC4)CC3)sc2c1,3.5,4.9,27.4,24.5
c1ccc2c(c1)NC1(CCCCC1)n1c-2nc2ccccc21,3.8,-3.4,52.9*,31.0
Cc1cc(NC(=O)C2CCN(S(=O)(=O)c3cnc[nH]3)CC2)ccc1Br,-1.9,-5.3,14.2,-5.0
CC(Oc1cc(-c2ccccc2)cc2ccccc12)C(=O)N1CCOCC1 (stereo not given),6.0,x,x,x
COCCNc1oc(-c2ccc(Cl)cc2)nc1C#N,-1.8,-2.8,34.5,39.7
Cn1ncc2c1ncn1c(-c3ccccc3Cl)nnc21,2.0,-10.7,22.8,-1.6
CCCNC(=O)c1ccccc1NC(=O)CN(c1ccccc1OCC)S(C)(=O)=O,8.3,7.6,-41.7,-12.0
CC1(C)Cc2c(C#N)c(N3CCN(C(=O)c4ccccc4)CC3)nc(-c3ccco3)c2CS1,x,-3.6,-25.0,-4.0
CCC(CC)C(=O)Nc1cccc(C(=O)c2ccccc2)c1,13.3,x,x,x
Cc1ccc(-c2noc(CSc3nc(N)cc(N)n3)n2)cc1,8.7,-1.9,58.1*,61.4*
Cc1ccccc1C(=O)c1cccn1CC(=O)NCCN1CCN(c2cccc(C)c2C)CC1,2.6,x,x,x
COCc1cc(C)nc(SCC(=O)Nc2ccccc2C)c1C#N,4.7,5.3,-9.8,-12.2
COc1ccc(NC2CC(=O)N(C(C)C)C2=O)cc1 (stereo not given),6.0,-2.3,9.6,50.4*
CCC(=O)N/C(N)=N/c1nc(C)c2cc(OC)ccc2n1,8.9,-1.1,68.6*,43.8
CCOC(=O)c1cnc2ccc(Cl)cc2c1N1CCN(C)CC1,9.5,31.8*,7.4,-0.2
CCCN(CC1CC1)S(=O)(=O)c1ccc(-n2cnnn2)c(OC)c1,5.4,x,x,x
SMILES,Candida biofilm,JNK3 inh,RORA act,SF1 activator
CCn1c(C(C)NC(=O)c2cccs2)nc2ccccc21 (stereo not given),-4.2,-3.5,-13.7,-14.4
Cc1ccc(-c2nnc(Cc3ccc(Cl)cc3)o2)cc1,10.4,x,x,x
Oc1ccc(-c2nc3ccccn3c2NCc2ccco2)cc1,6.0,x,x,x
CCOC(=O)c1cnc2ccc(OCC)cc2c1N1CCN(C)CC1,8.1,8.0,22.0,-4.2
COc1ccnc(N=CNOCc2ccc(F)cc2Cl)c1C#N,2.7,x,x,x
Cc1ccc(-c2cc(C(=O)N3CCN(c4ncccn4)CC3)c3ccccc3n2)cc1,3.9,4.0,25.5,53.7*
O=C1C(c2ccncc2)=C(O)c2ccccc21,1.9,56.4*,7.7,7.8
CC(C)c1nc(N2CCN(C(=O)c3ccccc3)CC2)c(C#N)c2c1COC(C)(C)C2,6.8,9.1,17.6,53.3*
c1ccc(Nc2nc3ccccc3[nH]2)nc1,8.6,-1.5,78.6*,54.7*
Cc1c(Br)c([N+](=O)[O-])nn1CC(=O)NCc1cccnc1,4.5,x,x,x
COc1ccccc1CN(Cc1cc2cc(C)ccc2[nH]c1=O)Cc1nnnn1CC1CCCO1 (stereo not given),3.9,-0.7,14.4,13.7
CCOC(=O)N1CCC(NC(=O)C(NC(=O)C2CCC(C)CC2)C(C)CC)CC1 (stereo not given),0.0,x,x,x
C/C(=N\NC(=O)CC1N=C(Cc2ccccc2)NNC1=O)c1ccc(Cl)cc1Cl (stereo not given),4.4,x,x,x
CCN1CCCC1CNC(=O)c1nn(-c2ccc(C)cc2)c(=O)c2c1c1ccccc1n2C (stereo not given),3.6,-1.9,-9.7,-7.0
CCN(CC)c1ccc(-c2nc3cnccc3n2C)cc1,-5.6,-10.4,67.3*,36.6
c1ccc2c(c1)NC1(CCCCCC1)n1c-2nc2ccccc21,0.6,x,x,x
Cc1ccc(-c2nc(C#N)c(NCCc3ccccn3)o2)cc1,3.4,1.0,61.0*,54.4*
COCc1cc(C)nc(SCC(=O)Nc2cc3c(cc2C#N)OCO3)c1C#N,-2.0,21.6*,6.0,-4.3
COCCNc1oc(-c2ccc(C)cc2)nc1C#N,11.3,-10.0,48.4,60.6*
COc1ccc(CC(=O)Nc2cccc(-c3nnc(-c4cccc(C)c4)o3)c2)cc1OC,1.6,9.4,-86.6,-93.3
CN(C)S(=O)(=O)c1cccc(C(=O)NCc2cccs2)c1,6.1,x,x,x
Nc1c(-c2ccc(Cl)cc2)nnn1-c1ccccc1,7.8,x,86.8*,60.7*
C/C(=N\O)c1c(C)c2ccccc2n1C,7.8,0.5,-5.7,-4.6
O=C1OC(N2CCN(Cc3ccccc3)CC2)c2ccccc21 (stereo not given),0.1,-3.1,69.1*,-16.3
COc1ccc2nc(/N=C(\N)NC(=O)C(C)(C)C)nc(C)c2c1,-3.5,-5.5,11.8,34.2
SMILES,Candida biofilm,JNK3 inh,RORA act,SF1 activator
CCOc1ccc2nc(N3CCC(C(=O)N4CCN(C(=O)c5ccco5)CC4)CC3)sc2c1,13.2,-5.3,16.2,17.9
CCCCN(Cc1ccccc1)S(=O)(=O)c1cc(Br)cc2c1N(C(C)=O)C(C)C2 (stereo not given),-1.8,x,x,x
COc1ccc(S(=O)(=O)N(CC(=O)NCC2CCCO2)c2ccc(F)cc2)cc1OC (stereo not given),7.2,x,x,x
CCOc1ccc2nc(N3CCC(C(=O)Nc4nnc(CC)s4)CC3)sc2c1,0.9,-5.8,46.2,67.1*
C#Cc1ccc(C(=O)Nc2cc(C(N)=O)ccc2N2CCOCC2)cc1,2.8,-6.9,-13.6,-0.1
NC(=O)c1ncc(C(F)(F)F)cc1Oc1ccc(C(F)(F)F)cc1,5.9,x,x,x
CCN1CC=C2C(C#N)=C(N)C(C#N)(C#N)C(c3cc(Cl)ccc3Cl)C2C1 (stereo not given),5.6,-6.7,1.8,12.4
COc1ccc(Cc2nnc(-c3cccc(C)c3)o2)cc1OC,24.0*,1.3,-0.7,31.4
c1ccc(Cc2nnc(-c3ccccc3)o2)cc1,8.4,-1.8,50.5*,44.9
O=C(NCC1COc2ccccc2O1)c1ccc(Cl)cc1 (stereo not given),4.7,3.4,32.3,59.5*
CCN1CCN(C(=O)c2oc(=O)c3ccccc3c2-c2ccc(C)cc2)CC1,2.6,-5.3,13.7,1.5
CCOc1ccc(-c2nc(C#N)c(NC3CC3)o2)cc1,x,7.7,62.8*,8.7
CN1CCN(C(=O)c2cccc(COc3cc(Cl)ccc3Cl)c2)CC1,x,-2.0,45.7,69.3*
C/C(=N\O)c1ccc2c3ccccc3n(C)c2c1,5.6,5.7,45.0,54.3*
